Laboratory results from ChEMBL document CHEMBL4145675, “2-Phenylquinoline S. aureus NorA Efflux Pump Inhibitors: Evaluation of the Importance of Methoxy Group Introduction” (J Med Chem, 2018).

Legend:
Staphylococcus aureus [1] = test: Antimicrobial activity against mepA deficient Staphylococcus aureus SA-K2885 by microdilution method; type: organism-based; details: in vivo
Summary of the method: (§1)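 CLSI broth microdilution MIC of the compound alone in norA-deleted strains. SA-K2885 carries empty pALC2073 and SA-K2886 carries pALC2073-mepA (xyl/tetO promoter). 0.05 µg/mL tetracycline was present throughout to induce.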

Staphylococcus aureus [2] = test: Antimicrobial activity against mepA overexpressing Staphylococcus aureus SA-K2886 by microdilution method; type: organism-based; details: in vivo; summary of the method: as §1

**Q.** CC[n+]1c(-c2ccccc2)c2cc(N)ccc2c2ccc(N)cc21.[Br-] [HOMIDIUM BROMIDE] was tested. Which MIC (Staphylococcus aureus [1]) did it give?
**A.** 0.63 µg/mL

**Q.** And the MIC (Staphylococcus aureus [2])?
**A.** 25 µg/mL
